Assay [1] concerns the target T1, Prostaglandin G/H synthase 1 (Homo sapiens, UniProt P23219). Put plainly: Compound was tested for in vitro inhibition of recombinant human Prostaglandin G/H synthase 1 (COX-1) by enzyme Assay.
The target in assay [2] is T1, Prostaglandin G/H synthase 1. The experiment in a line: In vitro average percent inhibition of human prostaglandin G/H synthase 1 (COX-1) at a concentration of 100 uM. In a few lines:
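Supplied recombinant human COX-1 (5 units) preincubated 2 min at 25 °C in 0.1 M Tris-HCl pH 8.0 with 5 mM EDTA, 2 mM phenol and heme; compound or DMSO added, 20 min at 25 °C; started with 10 mM arachidonic acid stock, 2 min at 37 °C; stopped with HCl, SnCl2 reduction; prostaglandins by EIA; percent inhibition versus solvent control.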

In assay [3] the target is T2, Prostaglandin G/H synthase 2 (Homo sapiens) (UniProt P35354).
T2 sequence (whole entry): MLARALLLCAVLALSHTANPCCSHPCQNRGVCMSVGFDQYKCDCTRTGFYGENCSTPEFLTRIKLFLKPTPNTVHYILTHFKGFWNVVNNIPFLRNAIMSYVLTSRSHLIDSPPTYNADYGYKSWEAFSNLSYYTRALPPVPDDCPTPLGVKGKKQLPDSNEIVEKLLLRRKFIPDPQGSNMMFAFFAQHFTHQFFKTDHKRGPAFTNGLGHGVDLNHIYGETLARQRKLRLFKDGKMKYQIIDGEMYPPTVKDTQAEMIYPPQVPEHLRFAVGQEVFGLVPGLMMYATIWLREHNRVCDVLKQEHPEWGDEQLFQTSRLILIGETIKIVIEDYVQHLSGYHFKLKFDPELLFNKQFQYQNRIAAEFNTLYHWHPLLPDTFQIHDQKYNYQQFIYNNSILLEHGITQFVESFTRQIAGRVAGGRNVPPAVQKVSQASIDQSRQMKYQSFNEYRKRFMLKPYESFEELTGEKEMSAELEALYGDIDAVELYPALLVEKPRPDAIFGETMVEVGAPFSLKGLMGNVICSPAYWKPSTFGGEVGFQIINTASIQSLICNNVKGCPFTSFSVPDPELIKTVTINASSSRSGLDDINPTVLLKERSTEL
The note with it: at 10 µM.

The target of assay [4] is T2, Prostaglandin G/H synthase 2 (Homo sapiens). The note with it: at 1 µM.
Assay [5] concerns the target T3, Prostaglandin G/H synthase 2 (Homo sapiens, UniProt P35354).
T3 sequence (P35354 whole entry): T2 sequence (whole entry)
The experiment in a line: Compound was tested for the inhibition of recombinant human Prostaglandin G/H synthase 2 (COX-2) by enzyme Assay.

Assay [6] addresses T1, Prostaglandin G/H synthase 1. The following applies: at 100 µM.
Assay [7] addresses T2, Prostaglandin G/H synthase 2 (Homo sapiens). The note with it: Blood; at 10 µM.
The target of assay [8] is T3, Prostaglandin G/H synthase 2. Put plainly: Compound was tested for the inhibition of human Prostaglandin G/H synthase 2 (COX-2) in human whole blood. The class given is tissue-based.
Assay [9] concerns the target T1, Prostaglandin G/H synthase 1. The experiment in a line: Compound was tested for in vitro Prostaglandin G/H synthase 1 (COX-1) idetermined in human whole blood by human whole blood assay. The class given is tissue-based. In a few lines: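 Heparinised (20 U/mL) whole blood from non-fasted donors free of aspirin/NSAIDs for 14 days, 1 mL aliquots, pre-warmed 15 min at 37 °C, 5% CO2 on a rotating shaker. DMSO-diluted compound added in duplicate; incubation ended 30 min after A23187 by ice and 2 mM EGTA (final). Plasma methanol-extracted, TXB2 by EIA; average of two donors.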

Assay [10] has as its target T2, Prostaglandin G/H synthase 2 (Homo sapiens). Put plainly: In vitro average percent Inhibition of Prostaglandin G/H synthase 2 (COX-2) at a concentration of 10 uM determined in human whole blood by human whole blood assay. In kind it is tissue-based. In a few lines:
(§1)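 Heparinized whole blood from male or female donors free of aspirin/NSAIDs for 14 days, 1 mL aliquots pre-warmed 15 min at 37 °C, 5% CO2; compound in DMSO, duplicate wells; COX-2 induced by E. coli LPS added 4.5 h later, incubated 5 h; stopped on ice with 2 mM EGTA; plasma methanol-extracted, TXB2 by EIA; average of two donors.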

For assay [11] the target is unchanged. The experiment in a line: In vitro average percent Inhibition of Prostaglandin G/H synthase 2 (COX-2) at a concentration of 1 uM determined in human whole blood by human whole blood assay. In kind it is tissue-based. In a few lines: as §1

Some results are limits rather than exact numbers.

T1 sequence (P23219 whole entry): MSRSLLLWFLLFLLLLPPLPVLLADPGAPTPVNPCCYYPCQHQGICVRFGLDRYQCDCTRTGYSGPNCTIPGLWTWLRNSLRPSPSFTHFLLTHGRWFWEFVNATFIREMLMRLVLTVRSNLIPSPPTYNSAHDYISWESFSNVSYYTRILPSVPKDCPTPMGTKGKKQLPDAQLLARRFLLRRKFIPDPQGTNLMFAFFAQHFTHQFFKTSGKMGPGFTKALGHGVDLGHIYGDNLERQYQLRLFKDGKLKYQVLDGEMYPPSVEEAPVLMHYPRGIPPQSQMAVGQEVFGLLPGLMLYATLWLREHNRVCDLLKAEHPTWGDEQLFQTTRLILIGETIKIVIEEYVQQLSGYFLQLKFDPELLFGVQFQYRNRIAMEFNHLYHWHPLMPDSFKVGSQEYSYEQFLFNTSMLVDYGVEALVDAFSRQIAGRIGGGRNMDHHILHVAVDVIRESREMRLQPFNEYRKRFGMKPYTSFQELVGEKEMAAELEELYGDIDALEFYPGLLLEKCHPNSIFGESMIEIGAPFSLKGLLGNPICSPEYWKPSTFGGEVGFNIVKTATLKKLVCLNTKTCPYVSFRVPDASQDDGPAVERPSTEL

With `CS(=O)(=O)c1ccc(-c2cc3c(cc2C=C2CCCCC2)OCO3)cc1`, the IC50 in [1] is over 100 µM; in assay [5], 0.07 µM. Besides, the inhibition in assay [2] was found to be 50%; in assay [3], 90%; in [4] it was 90%; in [6] it was 0%.

As to `CS(=O)(=O)c1ccc(-c2cc3c(cc2Cc2ccccc2)OCO3)cc1`, the inhibition amounted to 50% in assay [7]; 65% in assay [2]; 85% in assay [3]; 85% in assay [4]; 0% in [6]. Besides, the IC50 in assay [8] turned out to be 10 µM; in assay [9], 60 µM.

On to `CS(=O)(=O)c1ccc(-c2cc3c(cc2CCCc2ccccc2)OCO3)cc1`, for which the inhibition in assay [10] was 35%; in assay [2] it was 65%; in [3], 0%; in assay [11] it was 15%; in assay [4], 15%; in assay [6], 10%.
